Yeast growth inh = chemicals that inhibit yeast BB579 growth in restrictive medium (lifespan-shortening candidates) | AID 804 | S. cerevisiae BB579 growth, OD615, 48 h | inhibition, % at 10 µM | 0.51% of 140,000 active;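 active means inhibition above a set limit, 3 SD over the mean compound inhibition, cut at about 44% in these data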
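System: Saccharomyces cerevisiae DeaD strain BB579, replicative lifespan model yeast | Buffer or medium: Restrictive glucose-based CSMM-D medium | Times: 4 h preincubation and 48 h exposure at 30 °C | Detection: OD615 turbidity measurement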
Yeast lifespan up = yeast lifespan extension; S. cerevisiae growth with nicotinamide, OD615; deaD strain in restrictive glucose medium; inhibition of the nicotinamide effect, % at 10 µM; 0.68% of 130,000 active; AID 775;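 active means inhibition above a set limit, placed 3 SD over the median of all compounds, cut at about 26% in these data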;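 further: 0% = nicotinamide-treated wells and 100% = cells grown without nicotinamide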
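assay system = DeaD-strain S. cerevisiae | measured by = absorbance at 615 nm | probe or stimulus = nicotinamide 1.5 mM | buffer or medium = CSMM-D glucose medium, restrictive | times = 48 h at 30 °C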
PostGolgi yeast = growth inhibition of a yeast mutant, post-Golgi transport screen; post-Golgi transport phenotypic cell assay; inhibition, % at 10 µM; 0.9% of 98,000 active; AID 739;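 further: yeast cells grown in 1536-well plates; yeast grown about 18 h at 30C before absorbance read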
PostGolgi ctrl = inhibits growth of the yeast control strain; efflux-deficient yeast background strain, growth absorbance A615, 16 h; inhibition, % at 10 µM; 5% of 98,000 active
* marks the source's active call; other numbers are inactive results. The entries come from a sample that favours hits as a whole. Unless noted, no stated cut-off is given here; in the data, active means inhibition above about 30%; inactive means the rest.

`Cc1cccc(N2CCN(C(=O)C(C)C)CC2)c1C` gave Yeast growth inh 9, Yeast lifespan up -14, PostGolgi yeast 91* and PostGolgi ctrl 85*.
Screening COc1ccc(S(=O)(=O)N(C)c2c(C)n(C)n(-c3ccccc3)c2=O)cc1OC returned Yeast growth inh -41, Yeast lifespan up -12, PostGolgi yeast 3 and PostGolgi ctrl 8.
Screening CC1(C)Cc2c(C#N)c(SCCC#N)nc(N3CCOCC3)c2CS1 returned Yeast growth inh -43, Yeast lifespan up -3, PostGolgi yeast 13 and PostGolgi ctrl 9.
`CC1=C(C#N)C(=O)NC(C)(C)C1` gave Yeast growth inh -9, Yeast lifespan up -12, PostGolgi yeast 1 and PostGolgi ctrl 37*.
For O=S(=O)(NCCSc1nnc(-c2ccco2)n1-c1ccccc1)c1ccccc1 the results were Yeast growth inh -18, Yeast lifespan up -7, PostGolgi yeast 11 and PostGolgi ctrl 2.
Screening COC(=O)Cc1c(C)c2ccc(OCC(C)=O)c(C)c2oc1=O returned Yeast growth inh -12, Yeast lifespan up -24, PostGolgi yeast 10 and PostGolgi ctrl 2.
For Cc1cccc(N2CCN(C(c3ccccc3)c3nnnn3C(C)(C)C)CC2)c1C (configuration not stated) the results were Yeast growth inh -32.
Screening Cc1ccc(OCc2nnc(SCC(=O)CC(=O)Nc3ccccc3)o2)cc1 returned Yeast growth inh -57, Yeast lifespan up -6, PostGolgi yeast -9 and PostGolgi ctrl 33*.
For Cc1cc(S(=O)(=O)N2CCCCCC2)c(Cl)cc1Cl the results were Yeast growth inh -5, Yeast lifespan up 18, PostGolgi yeast 4 and PostGolgi ctrl 12.
`CCOn1c(=O)c(-c2cccs2)[n+]([O-])c2ccccc21` gave Yeast growth inh -45, Yeast lifespan up -9, PostGolgi yeast -5 and PostGolgi ctrl 42*.
`Cn1c(=O)c2c(nc(N/N=C3\CCCc4ccccc43)n2Cc2ccc(F)cc2)n(C)c1=O` gave Yeast growth inh -9 and Yeast lifespan up 4.
`CC1=NNC(=O)/C1=C\c1cn(-c2ccccc2)nc1-c1cccs1` gave Yeast growth inh 96* and Yeast lifespan up -2.
Cc1cc(C(=O)NCCC(c2ccccc2)c2ccccc2)c(C)o1 was read as Yeast growth inh -4, Yeast lifespan up -19, PostGolgi yeast 5 and PostGolgi ctrl 6.
Cc1ccc(S(=O)(=O)Nc2cccc3cccnc23)cc1 was read as Yeast growth inh -4, Yeast lifespan up -4, PostGolgi yeast -4 and PostGolgi ctrl 22.
For Cc1nn(C)c(C(=O)N2CCN(C(=O)c3ccco3)CC2)c1Br the results were Yeast growth inh -15 and Yeast lifespan up 3.
For COc1ccc(-c2c(C#N)c(N)nc3c2CCc2ccccc2-3)cc1OC the results were Yeast growth inh -56, Yeast lifespan up -7, PostGolgi yeast -1 and PostGolgi ctrl 44*.
For COc1ccc(NC(=O)NCCN2CCN(c3cccc(Cl)c3)CC2)cc1 the results were Yeast growth inh 6, Yeast lifespan up -9, PostGolgi yeast 43* and PostGolgi ctrl 42*.
COc1ccc2nc(NC(=S)N(C)C)sc2c1 was read as Yeast growth inh 65*, Yeast lifespan up -11, PostGolgi yeast -2 and PostGolgi ctrl 9.
CCN(CC)c1nc(N)c([N+](=O)[O-])c(NCCO)n1 was read as Yeast growth inh -25 and Yeast lifespan up 0.
`CCOC(=O)N1CCN(c2ccc(S(=O)(=O)N(Cc3ccccc3)Cc3ccccc3)cn2)CC1` gave Yeast growth inh -4, Yeast lifespan up -1, PostGolgi yeast 34* and PostGolgi ctrl -4.
Screening CCC(C)C(NS(=O)(=O)c1ccc(C)cc1)C(=O)Oc1ccc2c3c(c(=O)oc2c1)CCC3 (configuration not stated) returned Yeast growth inh 1, Yeast lifespan up -9, PostGolgi yeast 5 and PostGolgi ctrl 33*.
`CCCn1c(CN(C)Cc2ccccc2)nc2c1c(=O)n(C)c(=O)n2C` gave Yeast growth inh -24.
Screening COc1cccc(-n2nnnc2SCC(=O)Nc2ccc3c(c2)OCCO3)c1 returned Yeast growth inh -47, Yeast lifespan up -17, PostGolgi yeast 39* and PostGolgi ctrl 31*.
For CCN(Cc1ccccc1)C(=O)CSc1nc(C)cc(C)c1C#N the results were Yeast growth inh -8, Yeast lifespan up -1, PostGolgi yeast 10 and PostGolgi ctrl 35*.
CC(C)OC(=O)C1C(=O)CC(C)(O)C(C(=O)OC(C)C)C1c1cccc(O)c1 (configuration not stated) was read as Yeast growth inh 12, Yeast lifespan up -1, PostGolgi yeast 0 and PostGolgi ctrl 7.
